Tests used:
[1] = Inhibition of HIV-1 His6-tagged integrase interaction to FLAG-tagged LEDGF/p75 preincubated for 30 mins prior to LEDGF/p75 addition measured after 60 mins by alphascreen assay; set-up: species or system Human immunodeficiency virus 1
Summary of the method: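 His6-tagged IN (300 nM final) preincubated with compound (20 µM final) 30 min at 4 °C, then FLAG-LEDGF/p75 (300 nM final) added for 60 min at 4 °C; Ni-chelate donor and anti-FLAG acceptor beads (20 µg/mL each) added, 1 h at 30 °C, light-protected; acceptor-bead emission read.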

[2] = biological target: T1, Human immunodeficiency virus type 1 integrase (Human immunodeficiency virus 1, UniProt Q7ZJM1); experiment: Inhibition of HIV-1 integrase 3'-processing activity
T1 sequence (Q7ZJM1 whole entry): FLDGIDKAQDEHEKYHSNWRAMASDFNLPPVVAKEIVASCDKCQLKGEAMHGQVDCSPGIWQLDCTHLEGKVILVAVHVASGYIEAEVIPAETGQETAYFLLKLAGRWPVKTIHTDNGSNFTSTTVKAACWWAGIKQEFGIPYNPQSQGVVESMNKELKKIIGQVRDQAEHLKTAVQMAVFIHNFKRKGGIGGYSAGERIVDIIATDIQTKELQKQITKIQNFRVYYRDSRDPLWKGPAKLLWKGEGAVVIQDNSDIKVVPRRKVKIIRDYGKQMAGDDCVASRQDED

MT4 = experiment: Cytotoxicity against human MT4 cells assessed as cell viability after 72 hrs by MTT assay; assay type: cell-based; conditions: mt4, 72 h
Summary of the method: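 MT-4 cells exposed to fivefold serial dilutions of compound run in parallel with the antiviral MTT cytopathic-effect assay; CC50 taken as the concentration killing 50% of MT-4 cells.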

LNCaP = experiment: Cytotoxicity against human LNCAP cells assessed as inhibition of cell proliferation after 72 hrs by MTT assay; assay type: cell-based
[3] = system: Human immunodeficiency virus 1; experiment: Inhibition of HIV-1 FLAG-6x-His-tagged integrase interaction to FLAG-tagged LEDGF/p75 at 10 uM preincubated for 30 mins prior to LEDGF/p75 addition measured after 60 mins by quenching assay
[4] = system: Human immunodeficiency virus; experiment: Antiviral activity against HIV infected human MT4 cells assessed as decrease of virus-induced cytopathic effect after 72 hrs by MTT assay; assay type: functional, organism-based; conditions: Human immunodeficiency virus 1, MT4, 72 h
Summary of the method: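 MT-4 cells infected with 100 to 300 CCID50 of HIV (CCID50 from virus-stock titration on MT-4) in presence of fivefold serial compound dilutions; protection from viral cytopathic effect read by MTT; EC50 = concentration giving 50% protection. CC50 in MT-4 cells measured in parallel.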

[5] = biological target: T1, Human immunodeficiency virus type 1 integrase; experiment: Inhibition of HIV-1 integrase strand transfer activity
[6] = Cytotoxicity against human LNCAP cells assessed as growth inhibition at 10 uM after 72 hrs by MTT assay; assay type: cell-based; conditions: read-out: Activity
[7] = Selectivity index, ratio of CC50 for human MT4 cells to EC50 for HIV infected human MT4 cells; assay type: toxicity, cell-based; conditions: MT4 cells (CC50) and HIV-infected MT4 cells (EC50)
Summary of the method: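 MT-4 cells infected with 100 to 300 CCID50 of HIV in the presence of fivefold serial compound dilutions. Protection against virus-induced cytopathic effect was read by MTT to give EC50. CC50 came from parallel MTT viability testing of uninfected MT-4 cells. Selectivity index was calculated as CC50/EC50.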

Row | Compound | IC50 [1] [µM] | IC50 [2] [µM] | CC50 (MT4) [µM] | CC50 (LNCaP) [µM] | inhibition [3] [%] | EC50 [4] [µM] | IC50 [5] [µM] | inhibition at 72 h, 10 µM [6] [%] | selectivity ratio [7]
1 | Cc1cccc(NCc2ccc(O)c3ncccc23)c1C | 3 | > 20 | 13 | > 10 | < 50 | > 13 | > 20 |  | 
2 | CCC(=O)NC(c1cccs1)c1cc([N+](=O)[O-])c2cccnc2c1O (stereo not given) | 3.5 | > 20 |  | 5 | < 50 |  | > 20 |  | 
3 | CCC(=O)NC(c1ccc(OC)cc1)c1cc([N+](=O)[O-])c2cccnc2c1O (stereo not given) | 2.6 | > 20 | 10 | > 10 | < 50 | > 10 | > 20 |  | 
4 | Cc1ccc(S(=O)(=O)NC(=O)Oc2cccc3cccnc23)cc1 | 1.7 | > 20 | 2 | > 10 | < 50 | > 2 | > 20 | 13 | 
5 | Oc1ccc(CN2CCN(c3ccccc3)CC2)c2cccnc12 | 2.1 | > 20 |  | 5 | < 50 |  | > 20 |  | 
6 | CCOCc1ccc(O)c2ncccc12 | 2.4 | > 20 |  | 2 | < 50 |  | > 20 |  | 
7 | Oc1ccc(CNc2ccccc2F)c2cccnc12 | 3.7 | > 20 | 9 | > 10 | < 50 | > 9 | > 20 |  | 
8 | CCCC(=O)NC(c1ccccc1)c1ccc2cccnc2c1O (stereo not given) | 1.4 | > 20 |  | 0.68 | < 50 |  | > 20 |  | 
9 | Oc1c(Cl)cc(Cl)c2cccnc12 [CHLOROXINE] | 4.3 | > 20 |  | 2.5 | < 50 |  | > 20 |  | 
10 | Cc1ccc(NCc2ccc(O)c3ncccc23)cc1C | 4.6 | > 20 | 33.5 | > 10 | < 50 | 17.9 | > 20 |  | 2
11 | Cc1ccc(NCc2ccc(O)c3ncccc23)cc1 | 3.3 | > 20 | 36.5 | > 10 | < 50 | 15.4 | > 20 |  | 2
12 | CCOC(=O)C1CCCN(Cc2ccc(O)c3ncccc23)C1 (stereo not given) | 2 | > 20 | 9 | > 10 | < 50 | > 9 | > 20 |  | 
13 | Oc1ccc(CNc2cccc(C(F)(F)F)c2)c2cccnc12 | 2.9 | > 20 | 10 | > 10 | < 50 | > 10 | > 20 |  | 
14 | Oc1ccccc1C(Nc1nccs1)c1ccc2cccnc2c1O (stereo not given) | 4.7 | > 20 |  | 2.4 | < 50 |  | > 20 |  | 
15 | CCC(=O)NC(c1ccccc1OC)c1ccc2cccnc2c1O (stereo not given) | 2 | > 20 |  | 0.58 | < 50 |  | > 20 |  | 
16 | Oc1ccc(Cc2ccc(O)c3ncccc23)c2cccnc12 | 2 | > 20 |  | 0.1 | < 50 |  | > 20 |  | 
17 | CCN1CCN(Cc2ccc(O)c3ncccc23)CC1 | 1.2 | > 20 | 42 | > 10 | < 50 | > 42 | > 20 |  | 
18 | CCOc1ccc(NCc2ccc(O)c3ncccc23)cc1 | 4 | > 20 | 11 | > 10 | < 50 | > 11 | > 20 |  | 
19 | Oc1ccc(CNc2ccc(C(F)(F)F)cc2)c2cccnc12 | 2.1 | > 20 | 9 | > 10 | < 50 | > 9 | > 20 |  | 
20 | Oc1ccc(Cl)c2cccnc12 [CLOXYQUIN] | 3.6 | > 20 |  | 5 | < 50 |  | > 20 |  | 
21 | CC(=O)NC(c1ccc(N(C)C)cc1)c1cc(Cl)c2cccnc2c1O (stereo not given) | 4 | > 20 |  | 0.62 | < 50 |  | > 20 |  | 

Source: ChEMBL document CHEMBL2321850, “Fragment-based discovery of 8-hydroxyquinoline inhibitors of the HIV-1 integrase-lens epithelium-derived growth factor/p75 (IN-LEDGF/p75) interaction” (J Med Chem, 2013)
